# Screening results from PubChem BioAssay.
# The list is not random: actives were taken first. Their share in the collection is about 2.4%.
# pCIP destab – compounds decreasing mouse p/CIP protein stability; F442A p/CIP-EGFP cells, EGFP fluorescence, 16 h; decrease of EGFP signal, % at 10 µM; actives 0.01% (n = 290,000); Q05BA5;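 active means EGFP signal decrease of at least 30% at 10 µM or well 3 SD below plate mean, unless failing retest; inactive means the rest, including hits failing retest or dose response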
# GASC-1 inh – inhibitors of human GASC-1 (JMJD2C) demethylase | inhibition, % at 2.35 µM | actives 0.069% (n = 330,000) | GST-JMJD2C(1-420) H3K9me3 demethylation, DELFIA europium | AID 2099 | Q9H3R0;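 active means more than half of a compound's replicate wells show inhibition beyond 50%, single wells judged on their own value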;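 further: signal counts dimethyl H3K9 product captured on neutravidin plate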
# Fh CTSL1 inh – counter-screen for PFM18AAP inhibitors: inhibitors of F. hepatica cathepsin L1. actives 0.49% (n = 300,000). recombinant F. hepatica cathepsin L1, Z-Leu-Arg-MCA fluorescence. AID 1906. inhibition, % at 5.96 µM;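 active means inhibition above the mean of all tested compounds plus 3 SD, set per screening campaign, cut at about 17% in these data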
# T cruzi repl – blocks replication of Trypanosoma cruzi; T. cruzi beta-gal in NIH3T3, luminescence, 90 h; inhibition, % (test concentration not listed); actives 1.4% (n = 300,000); AID 1885;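 active means mean inhibition across valid replicates above about 55%, limit read from the data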;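 further: signal also drops with host cell toxicity which is not excluded here; higher percent means less beta-gal luminescence so fewer parasites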
#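 assay system = mouse NIH/3T3 fibroblasts infected with β-gal-expressing T. cruzi Tulahuen C4 | input = 5,000 NIH/3T3 host cells per well | buffer or medium = DMEM plus 2% FBS | timing = 3 h host attachment, then at least 90 h co-culture | measured by = GalScreen luminescence, 60 min | evaluation = luminescence reflecting intracellular parasite burden, expressed as percent inhibition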
# PP5 inh – blocks human protein phosphatase 5 activity | inhibition, % at 6.7 µM | purified PP5c, OMFP substrate fluorescence | AID 1987 | P53041 | actives 0.18% (n = 320,000);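 active means inhibition above the campaign's mean inhibition across all tested compounds plus 3 SD, cut at about 9.5% in these data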
# Target sequence (P53041 whole entry, looked up): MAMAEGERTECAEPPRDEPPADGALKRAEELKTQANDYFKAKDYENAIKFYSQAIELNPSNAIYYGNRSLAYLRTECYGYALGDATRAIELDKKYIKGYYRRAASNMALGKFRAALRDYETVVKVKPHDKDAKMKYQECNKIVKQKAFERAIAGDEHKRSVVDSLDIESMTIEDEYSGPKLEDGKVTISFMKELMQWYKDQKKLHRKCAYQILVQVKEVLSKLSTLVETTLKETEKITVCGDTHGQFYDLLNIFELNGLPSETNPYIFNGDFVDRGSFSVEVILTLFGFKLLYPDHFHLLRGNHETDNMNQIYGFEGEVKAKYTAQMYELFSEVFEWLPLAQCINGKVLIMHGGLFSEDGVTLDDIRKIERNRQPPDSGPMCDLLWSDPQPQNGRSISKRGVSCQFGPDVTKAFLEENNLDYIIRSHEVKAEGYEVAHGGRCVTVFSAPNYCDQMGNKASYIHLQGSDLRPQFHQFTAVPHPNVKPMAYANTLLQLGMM
# Cardio protect – protects H9c2 cardiomyocytes from peroxide injury; H2O2 injury protection, ATPLite, 2 h; protection from H2O2 cell death, % at 20 µM; actives 0.63% (n = 360,000); AID 588492;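 active means compounds giving at least 50% protection of heart cells from peroxide-induced death in the single-dose screen, raw or plate-pattern-corrected value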
# Hits are given with their value; i = inactive; ? = inconclusive; nt = no result given.
SMILES,pCIP destab,GASC-1 inh,Fh CTSL1 inh,T cruzi repl,PP5 inh,Cardio protect
O=C(Cc1n[nH]c(=O)c2ccccc12)OCC(=O)c1ccc2c(c1)OCCO2,i,i,i,i,i,66
NC(=O)C1(N2CCCCC2)CCN(C(=S)Nc2ccccc2)CC1,i,i,i,i,i,i
CCOc1ccc(NCc2cc3c(C(C)(C)C)nn(-c4ccccc4)c3[nH]c2=O)cc1,i,i,i,i,i,58.3
CC(NC(=O)c1cc2c(=O)n(C)c3ccccc3c2n1C)c1ccc2c(c1)OCCO2 (stereo not drawn),nt,i,i,i,i,72
COC(=O)c1ccc(N)c(N=CC2=C(O)CC(C)(C)CC2=O)c1,i,i,i,i,i,58
CCCOc1ccc(N2C(=O)CC(N(CCc3ccc(OC)c(OC)c3)C(=S)Nc3ccccc3)C2=O)cc1 (stereo not drawn),i,i,i,64,i,i
COc1ccc(C(=O)CC(Nc2ccc([N+](=O)[O-])cc2)c2ccc(Cl)cc2)cc1 (stereo not drawn),i,i,i,64,i,i
CC1=NN(c2ccccc2)C(=O)/C1=C\C=C\c1ccccc1,i,i,i,i,i,i
Cc1cc(C)n2nc(C(=O)OCC(=O)NCc3ccccc3)nc2n1,nt,i,nt,nt,i,i
Cc1noc(C(=O)N2CCN(Cc3ccc4c(c3)OCO4)CC2)c1Cl,i,i,i,i,i,i
Cc1ccc(-c2nn(-c3ccccc3)cc2C(=O)N2CCN(c3ccccn3)CC2)cc1,i,i,i,i,i,i
COc1cccc(/C=C/C(=O)c2ccc(NC3=NCCCS3)cc2)c1,i,i,i,i,i,i
COc1cc2nc(SCc3ccc(C(F)(F)F)cc3)n(Cc3cccs3)c(=N)c2cc1OC,i,i,i,i,i,i
FC(F)(F)c1cccc(NC(=S)NNC(=S)Nc2cccc(C(F)(F)F)c2)c1,i,i,i,55,i,nt
CCCCN(C)CCNC(=O)C(NC(=O)C1CCC(C)CC1)C(C)C (stereo not drawn),i,i,55.7,i,i,i
S=c1[nH]nc(-c2cc(-c3ccccc3)n[nH]2)n1/N=C/c1c(Cl)cccc1Cl,i,i,i,i,9.6,i
O=C(COC(=O)C1CC1)Nc1c(Cl)cccc1C(F)(F)F,nt,i,i,i,i,i
CCOC(=O)c1cnc2ccc(C(=O)OC)cc2c1NCCc1ccc(OC)c(OC)c1,i,i,i,i,i,53
Cc1ccc(OC(C)C(=O)Nc2ccc(F)cc2)c([N+](=O)[O-])n1 (stereo not drawn),nt,i,nt,nt,i,i
O=C(CC(=O)N1CCOCC1)N1CCOCC1,nt,nt,nt,nt,nt,i
COc1ccccc1/C=C\C(=O)NCC(=O)N/N=C(\C)Cc1ccccc1,i,i,i,i,i,i
CCn1c(SCC(=O)Nc2oc(-c3ccccc3)c(-c3ccccc3)c2C#N)nnc1-c1ccco1,i,i,i,i,i,i
CSCCC(NC(=O)c1ccco1)C(=O)Nc1ccc(C)cn1 (stereo not drawn),nt,i,i,i,i,i
O=C1C(CN2CCCC2)CCCC1CN1CCCC1 (stereo not drawn),nt,nt,nt,nt,nt,i
Cc1ccc(C2CC(c3cccs3)=NN2C(=O)CCl)cc1 (stereo not drawn),i,i,52.2,59.0,i,i
SMILES,pCIP destab,GASC-1 inh,Fh CTSL1 inh,T cruzi repl,PP5 inh,Cardio protect
CC1CC(C)CN(C(=O)COC(=O)COc2ccc(C#N)cc2)C1 (stereo not drawn),nt,i,nt,nt,nt,i
CC(C)COC(=O)c1ccc2c(c1O)C(=O)c1ccccc1C2=O,i,i,24.4,i,i,i
COc1ccc(Cn2c(-c3ccc(Br)cc3)c[n+]3ccccc23)cc1,i,i,i,70.5,i,i
O=C(Cc1ccc(Cl)cc1)N/N=C/c1cccc(O)c1,i,i,17.7,i,i,i
CCOc1ccc(C(C(=O)NC2CCCC2)N(C(=O)c2snc(C(N)=O)c2N)c2cccc(O)c2)cc1 (stereo not drawn),i,i,i,i,i,81.4
COCCCn1c(SCc2ccccc2)nc2cc(OC)c(OC)cc2c1=N,i,i,i,56.3,i,i
O=C(Nc1ccccc1N1CCN(C(=O)c2ccc(Cl)cc2)CC1)c1cccc([N+](=O)[O-])c1,i,i,i,55,i,i
O=S(=O)(c1ccc(Cl)cc1)c1snnc1-c1ccccc1,i,i,i,60.0,i,i
COc1cc2nc(N(C)C)nc(N)c2cc1OC,i,i,i,63,i,i
CC1=C(C)/C(=N/OC(=O)c2cccc([N+](=O)[O-])c2)C=CC1=O,i,i,17,i,i,i
CN1CCN(c2ccccc2NC(=O)c2ccc(-c3ccc(Br)cc3)o2)CC1,i,i,i,65,i,i
COC(=O)CN(C#N)c1nc(SC)nc(N(C)C)n1,i,?,29.4,i,i,i
O=C(Cn1[nH]c(=O)c2ccccc2c1=O)N1CC=C(c2ccccc2)CC1,i,i,i,i,i,48
CCN(CC)C(=O)[C@H]1CC(CC(=O)NCc2ccc(OC)c(OC)c2)C(=O)N2CCc3c([nH]c4ccc(OC)cc34)[C@]12C (stereo partly drawn),nt,nt,nt,nt,nt,i
Cc1ccc(OCC(=O)O/N=C(\N)Cc2ccc(Cl)cc2)cc1,i,i,i,i,i,i
CCC(=NNC(=O)c1ccc2c(c1)nc(C)n2CC)c1cc(F)ccc1O,nt,i,nt,nt,nt,52.2
COc1ccc(C(=O)Nc2cccc(S(=O)(=O)NC3=NCCC3)c2)cc1OC,nt,i,nt,nt,nt,i
CCc1noc(C)c1C(=O)N1CC(C)SC1=Nc1ccc(Cl)cc1 (stereo not drawn),nt,i,nt,nt,i,i
COc1ccc(-c2cc(-c3ccc(O)cc3)nc(N)c2C#N)cc1OC,i,i,i,i,i,56
Cc1cccc(NC(=O)c2nc[nH]c2C(=O)NCc2ccccc2)c1,nt,i,nt,nt,i,i
Cn1c(=O)c2cc(NC(=O)NCc3ccccc3)ccc2n1C/C=C/c1ccccc1,nt,nt,nt,nt,nt,i
CN(CCc1ccccc1)C(=O)c1ccc(NC(=O)Cc2ccc(NC(=O)C3CCN(C(=O)C4CCC4)CC3)cc2)cc1,nt,nt,nt,nt,nt,i
CCOC(=O)CSc1nc2sc(C(=O)O)c(C)c2c(=O)[nH]1,i,i,i,i,i,i
CC(C)(CNC(=O)c1cccc(F)c1)CNC(=O)c1cccc(F)c1,nt,i,i,nt,i,i
Cc1cc(C)c(S(=O)(=O)c2cccc(Cl)c2)c(Cl)n1,i,i,i,i,i,i
SMILES,pCIP destab,GASC-1 inh,Fh CTSL1 inh,T cruzi repl,PP5 inh,Cardio protect
COc1ccc(Cl)cc1-c1cc(C(=O)NCc2ccc(F)cc2)[nH]n1,nt,nt,nt,nt,nt,i
O=C(c1ccco1)N1CCN(C(c2ccccc2Cl)c2nnnn2CC2CCCO2)CC1 (stereo not drawn),i,i,19,i,i,i
Cc1[nH]n(-c2cccc3ccccc23)c(=O)c1/C=N/NC(=O)c1cccc([N+](=O)[O-])c1,i,i,i,i,i,56
COC(=O)CCC(=O)OC1(C)C(=O)C2=CN(CC3CC3)C(c3ccc(OC)cc3)=CC2=C(Br)C1=O (stereo not drawn),i,i,i,i,i,i
CCc1ccc(NC(=O)c2cnc(N3CCN(c4ccccn4)CC3)c3ccccc23)cc1,i,i,i,60.3,i,i
C#CCOCCOCCOCCNc1nc(N2CCN(C(=O)CCCCCCCCCCNC(=O)[C@H]([C@@H](C)CC)n3cc(CCCCN=C(N)N)nn3)CC2)nc(N2CCN(C(=O)CCCCCCCCCCNC(=O)[C@H](CO)n3cc(CCCCCN)nn3)CC2)n1,nt,i,i,nt,12,i
